Only some compounds are listed: those with a hit (about 3.1% of all), similar ones and a draw of the others.
GPR7 antagonist: antagonists of human GPR7 (neuropeptides B/W receptor 1); P48145; actives 1.1% (n = 290,000); GPR7-expressing cells, fluorescence antagonist assay; inhibition, % at 4.4 µM; in the data active = inhibition above about 16%, passing the limit was not always enough;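 note: cells stimulated with the agonist NPW; 0% = agonist with vehicle and 100% = vehicle without agonist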
Target sequence (P48145 whole entry, looked up): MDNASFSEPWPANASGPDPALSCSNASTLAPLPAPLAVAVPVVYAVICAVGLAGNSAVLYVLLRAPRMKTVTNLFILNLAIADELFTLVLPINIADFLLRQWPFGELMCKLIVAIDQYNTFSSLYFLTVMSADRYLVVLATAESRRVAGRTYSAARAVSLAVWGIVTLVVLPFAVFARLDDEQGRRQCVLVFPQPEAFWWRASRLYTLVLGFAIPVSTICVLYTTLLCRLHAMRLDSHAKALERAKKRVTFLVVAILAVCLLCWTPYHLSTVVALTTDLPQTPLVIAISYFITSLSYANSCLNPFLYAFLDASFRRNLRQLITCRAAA
GalR3 antag: human GalR3 antagonism; inhibition, % at 3 µM; actives 0.44% (n = 360,000); HEK293 GalR3-CNG cAMP membrane potential fluorescence; galR3 body fused to GalR1 C-terminus;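 active = inhibition above the screen-wide average plus 3 SD, cut at about 13% in these data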;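 note: forskolin and galanin both at EC90 stimulate the cells; cAMP rise reported by CNG channel membrane potential dye signal; 0% = forskolin plus galanin with DMSO and 100% = forskolin alone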
Target sequence (O60755 1-299 limits assumed): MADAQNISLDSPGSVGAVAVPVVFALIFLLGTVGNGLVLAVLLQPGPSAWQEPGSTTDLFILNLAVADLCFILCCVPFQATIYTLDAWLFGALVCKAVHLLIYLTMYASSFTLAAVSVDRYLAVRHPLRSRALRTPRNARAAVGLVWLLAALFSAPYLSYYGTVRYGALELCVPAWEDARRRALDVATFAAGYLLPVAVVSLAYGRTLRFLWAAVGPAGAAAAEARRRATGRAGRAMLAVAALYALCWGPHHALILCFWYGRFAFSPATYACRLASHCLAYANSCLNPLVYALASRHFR
OX1R antag-1: antagonists of human orexin 1 receptor; CHO/OX1R cells, Fluo-8 calcium fluorescence, orexin A; O43613; inhibition, % at 5 µM; actives 0.43% (n = 330,000); AID 434989;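 active = inhibition above its plate's threshold, mean inhibition of all tested compounds on the plate plus 3 SD, cut at about 37% in these data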;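 note: 0% = orexin A challenge wells and 100% = SB-334867-A antagonist wells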
OX1R antag-2: antagonists of human orexin 1 receptor (OX1R); inhibition, % at 6.6 µM; actives 1.8% (n = 330,000); OX1R-expressing cells, FRET antagonist read-out; O43613; in the data active = inhibition mostly above about 38%, no sharp cut-off; inactive = mostly below about 40%;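 note: 0% = agonist challenge alone and 100% = reference antagonist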
CHO parental Ca: counter-screen: ATP calcium response change in parental CHO cells. parental CHO-K1, ATP-induced calcium, Fluo-8 fluorescence. AID 463079. actives 0.63% (n = 330,000). inhibition, % at 5.6 µM;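 active = inhibition above that plate's mean sample inhibition plus 3 SD, cut at about 26% in these data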;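 note: 0% = ATP-challenged DMSO wells and 100% = DMSO wells without ATP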
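Test system: untransfected parental CHO cell line. Compound: one dose, 5.6 µM nominal. Detection: intracellular calcium via Fluo-8 no-wash fluorescent dye. Measure: % inhibition. Benchmarks: ATP-challenged DMSO wells low, unchallenged DMSO wells high.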
An asterisk follows results filed as active; · = no result given; ! = repeats disagree.

SMILES	GPR7 antagonist	GalR3 antag	OX1R antag-1	OX1R antag-2	CHO parental Ca
O=C(COC(=O)c1ccccc1O)Nc1ccc2ccccc2c1	·	-5	1	15	18
CN(C)c1ccc(/C=N/N(CCO)C2=NS(=O)(=O)c3ccccc32)cc1	4	-8	48*	14	53*
Cc1ccccc1-c1ccc2c(c1)[C@@H]1C[C@H](N(C)C(=O)Nc3ccccc3)[C@H]([C@H](C)O)CN1CC2	·	-2	·	·	·
COc1ccc(S(=O)(=O)N(C)c2ccc(C(=O)NC3CCCC3)cc2)cc1	-8	0	-29	30	-17
O=C(Nc1cccc(Br)c1)Oc1cccc2cccnc12	·	-7	·	·	·
CC(C)c1ccc(/C=C(\c2nc3ccccc3[nH]2)S(=O)(=O)c2ccccc2)cc1	28*	1	-18	15	-19
CN1CCN(C2CN(Cc3cn(Cc4cccc(C(F)(F)F)c4)nn3)S(=O)(=O)C2)CC1 (stereo not drawn)	·	-2	·	·	·
COc1ccc(-c2noc(-c3ccccc3C(=O)Nc3cccnc3)n2)cc1OC	-3	-5	-9	5	-26
O=[N+]([O-])c1ccc(/C=N/Nc2ccc3ccccc3c2)o1	-9	-5	37	30	42*
Cc1ccc(S(=O)(=O)n2ccc3c(OCCOCCNCc4ccc(F)cc4)cccc32)cc1	24	-9	25	-1	39*
CCCCCCCCCCCCCCCC[n+]1cccc(C(=O)N(CC)CC)c1	9	-6	42	26	57*
C[C@@H]1CN(S(=O)(=O)C(C)(C)C)[C@@H](CCO)/C1=C\CCO	·	-6	·	·	·
Cc1csc(NC(=O)COCC(=O)O)c1-c1nc2ccccc2s1	-4	0	7	53*	-2
Cn1cc([N+](=O)[O-])c(C(=O)Nc2ccc(Br)cn2)n1	-9	-5	-17	50*	7
COC(=O)c1cc2c(c3c4cc(F)ccc4n(S(=O)(=O)c4ccc(C)cc4)c13)C(=O)N(Cc1ccc(C(F)(F)F)cc1)C2	·	-3	·	·	·
O=C(CN1C2CCCC1CC(NC(=O)C1CCCCC1)C2)Nc1ccccc1C(F)(F)F (stereo not drawn)	-3	-6	2	42*	-6
CC1(C(=O)NS(=O)(=O)c2ccccc2Cl)CCN1C(=O)c1ccccc1 (stereo not drawn)	·	-2	·	·	·
CC(C)C(=O)N(c1cc2sc(=O)oc2c2ccccc12)S(=O)(=O)c1cccs1	-7	-3	68*	38	87*
N#Cc1ccc(Cl)cc1NC(=O)CSc1cccc[n+]1[O-]	·	-4	-23	10	-11
COCCN1Cc2cc(C(=O)OC)c3c(c2C1=O)c1cc(OC)ccc1n3S(=O)(=O)c1ccc(F)cc1	·	-7	·	·	·
C#CCn1c(S(=O)(=O)Cc2ccc(OC)cc2)nc(-c2ccccc2)c1-c1ccccc1	25	-8	-8	58*	-23
COc1ccc(-n2c(Cc3ccccc3)nnc2SCc2ccc([N+](=O)[O-])cc2)cc1	5	-5	-24	14	-13
Cc1cc(O)c(N)c(C)c1Cl	-5	-3	-22	54*	-14
O=C(Nc1ccc(Br)c(C(F)(F)F)c1)c1ccc(C(F)(F)F)cc1	19	-2	60*	62*	40*
Cc1cc(NC(=O)CCC(=O)N(Cc2cccs2)C(C(=O)NC2CCCC2)c2cccnc2)no1 (stereo not drawn)	-14	-4	25	51	-11
SMILES	GPR7 antagonist	GalR3 antag	OX1R antag-1	OX1R antag-2	CHO parental Ca
Cc1ccc2c(c1)c1c(n2CC(O)Cn2ccnc2C)C(=O)CCC1 (stereo not drawn)	3	-3	-21	28	-13
O=C(Nc1nc2cc3c(cc2s1)OCCO3)c1cccs1	-25	1	12	66*	7
CC1(C)OC(=O)N(CCc2ccccc2)C1(C)O (stereo not drawn)	-2	-6	-6	7	10
NS(=O)(=O)c1ccc(NC2=CC(=O)C(=O)c3ccccc32)cc1	-12	-7	8	60*	4
N=c1c(C(=O)NCCN2CCOCC2)cc2c(=O)n3ccccc3nc2n1CCCN1CCOCC1	9	8	-4	69*	6
Cc1c(CCOC(=O)c2ccccc2)sc[n+]1CC(=O)c1ccc(Br)cc1	20*	·	-17	13	-7
CN(C)S(=O)(=O)c1ccc(NC(=O)N2CCN(c3cccc(C(F)(F)F)c3)CC2)cc1	-9	-3	48*	34	39*
Cc1nc2cc(-c3sccc3-n3cccc3)nn2c(C)c1C	-15	3	-30	52*	-21
CC(=O)NCCc1c(C)n(Cc2ccccc2)c2ccccc12	5	-10	-25	17	-11
CCc1cc(C(=O)N/N=C/c2ccc(OC)cc2)c2ccccc2n1	10	-10	-18	2	-18
COc1ccc(CS(=O)(=O)/C(Cl)=C(/Cl)C(=O)Nc2ccc(OC)nc2)cc1	39*	·	-20	28	-4
CCOc1ccccc1OCC(=O)OCC(=O)c1c(N)n(CC(C)C)c(=O)n(C)c1=O	·	0	35	15	2
COC(=O)C[C@H]1C[C@@H]2c3cc(NC(=O)CN(C)C)ccc3O[C@@H]2[C@H](CO)O1	·	-5	·	·	·
O=C(N/N=C/c1cc([N+](=O)[O-])ccc1Cl)c1ccc2nc[nH]c2c1	1	-3	-3	62*	4
Cc1cccc(CNC(=O)Cn2ccc3cc(S(=O)(=O)N4CCCC4)ccc32)c1	-15	-9	-13	13	-23
Oc1[nH]c(=S)sc1C=C1N=c2ccccc2=N1	-9	-5	4	20	4
COc1ccc(OCC(=O)Nc2ccccc2N2CCN(C)CC2)cc1	-4	-6	-22	22	-6
CCOc1ccc(-c2nc(-c3cccs3)c(CC(=O)O)s2)cc1OC	4	0	-7	38*	-4
C/C=C/c1cccc(-c2nc(C(=O)N3CCCCC3)cc3c2[C@H](CCO)N(C(=O)NC(C)C)C3)c1	·	-3	·	·	·
Cc1ccc(NC(=O)/C=C/c2cccc(C(F)(F)F)c2)cc1	-3	-2	-21	13	-6
COc1cccc(-c2ccc3nnc(SCC(=O)N4CCOCC4)n3n2)c1	·	-4	-8	51*	-1
O=C(N[C@H](Cc1ccccc1)C(=O)NCc1ccco1)[C@H]1O[C@@H](n2ccc(=O)[nH]c2=O)[C@H](O)[C@@H]1O	·	-4	·	·	·
Cc1ccc(C(=O)Nc2ccc3c(c2)OCO3)cc1	-8	0	-19	10	-11
COc1ccc(N2CCN(C(=O)C3CCN(S(=O)(=O)c4ccc5c(c4)CC(C)N5C(=O)C4CC4)CC3)CC2)cc1 (stereo not drawn)	·	-2	·	·	·
CC(CCl)n1c(=O)c2ccccc2n1C(=O)c1ccccc1 (stereo not drawn)	·	-3	·	·	·
O=C1C2C3C=CC(CO)(O3)C2C(=O)N1c1ccc(-c2ccccc2)cc1 (stereo not drawn)	-4	·	30	16	61*
Nn1c(SCC(=O)Nc2ccc3c(c2)OCCO3)nnc1C(F)(F)F	14*	1	-13	15	-11
CCOc1ccccc1NC(=O)C(Sc1nnc2ccccn12)c1ccccc1 (stereo not drawn)	-12	0	-6	41*	-15
N=c1c(C(=O)NC2CCCC2)cc2c(=O)n3ccccc3nc2n1CC1CCCO1 (stereo not drawn)	7	-3	0	50*	-15
